Experimental data published in ChEMBL document CHEMBL5058577, “EUbOPEN Chemogenomics Library 2 (Multiplex)” (2022).

Tested on: HEK-293T
Assay: Multiplex assay against HEK293T
Assay type: toxicity, cell-based
Settings: human
In short: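 Live cells were stained at seeding with Hoechst33342, BioTracker Green Microtubule Cytoskeleton Dye, MitoTracker Red and Annexin V Alexa Fluor 680, then imaged on a CQ1 microscope at 37°C and 5% CO2 after compound addition. CellPathfinder machine-learning gating split cells into Hoechst high-intensity objects or normal cells. Normal cells were split into healthy, pyknosed or fragmented nuclei, and pyknosed cells into mitotic or apoptotic. Tubulin, mitochondrial-mass and membrane-permeability phenotypes are per cents of healthy-nucleus cells.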

[1] = 12 h, 1 µM, compound concentration 1 uM, replicate 1
[2] = 12 h, 1 µM, compound concentration 1 uM, replicate 2
[3] = 12 h, 10 µM, compound concentration 10 uM, replicate 1
[4] = 12 h, 10 µM, compound concentration 10 uM, replicate 2
[5] = 24 h, 1 µM, compound concentration 1 uM, replicate 1
[6] = 24 h, 1 µM, compound concentration 1 uM, replicate 2
[7] = 24 h, 10 µM, compound concentration 10 uM, replicate 1
[8] = 24 h, 10 µM, compound concentration 10 uM, replicate 2
[9] = 48 h, 1 µM, compound concentration 1 uM, replicate 1
[10] = 48 h, 1 µM, compound concentration 1 uM, replicate 2
[11] = 48 h, 10 µM, compound concentration 10 uM, replicate 1
[12] = 48 h, 10 µM, compound concentration 10 uM, replicate 2

`CCCN1CCC[C@@H]2Cc3n[nH]cc3C[C@H]21.Cl` [QUINPIROLE HYDROCHLORIDE] was tested, and the “Population Apoptotic (%)” value [1] was 32%, the “Population Fragmented Nuclei (%)” value [1] was 6% and the “Population Healthy Nuclei (%)” value [1] was 84%. For the same compound, the “Population Hoechst High Intensity Objects (%)” value [1] was 6%, the “Population Membrane Permeable-Phenotype (%)” value [1] was 0% and the “Population Mitochondria Different-Phenotype (%)” value [1] was 37%. The “Population Mitotic Cells (%)” value [1] was 67%, the “Population Normal (%)” value [1] was 93% and the “Population Pyknosed Nuclei (%)” value [1] was 9%. For the same compound, the “Population Tubulin-Different-Phenotype (%)” value [1] was 22%, the “Total Cell Count” value [1] was 447 and the “Population Apoptotic (%)” value [2] was 63%. The “Population Fragmented Nuclei (%)” value [2] was 4%, the “Population Healthy Nuclei (%)” value [2] was 82% and the “Population Hoechst High Intensity Objects (%)” value [2] was 3%. The “Population Mitochondria Different-Phenotype (%)” value [2] was 67%, the “Population Mitotic Cells (%)” value [2] was 36% and the “Population Normal (%)” value [2] was 96%. For the same compound, the “Population Pyknosed Nuclei (%)” value [2] was 12%, the “Population Tubulin-Different-Phenotype (%)” value [2] was 26% and the “Total Cell Count” value [2] was 294. For the same compound, the “Population Apoptotic (%)” value [3] was 55%, the “Population Fragmented Nuclei (%)” value [3] was 11% and the “Population Healthy Nuclei (%)” value [3] was 72%. For the same compound, the “Population Hoechst High Intensity Objects (%)” value [3] was 9%, the “Population Membrane Permeable-Phenotype (%)” value [3] was 0% and the “Population Mitochondria Different-Phenotype (%)” value [3] was 53%. The “Population Mitotic Cells (%)” value [3] was 44%, the “Population Normal (%)” value [3] was 90% and the “Population Pyknosed Nuclei (%)” value [3] was 15%. The “Population Tubulin-Different-Phenotype (%)” value [3] was 40%, the “Total Cell Count” value [3] was 381 and the “Population Apoptotic (%)” value [4] was 46%. For the same compound, the “Population Fragmented Nuclei (%)” value [4] was 5%, the “Population Healthy Nuclei (%)” value [4] was 78% and the “Population Hoechst High Intensity Objects (%)” value [4] was 5%. For the same compound, the “Population Mitochondria Different-Phenotype (%)” value [4] was 69%, the “Population Mitotic Cells (%)” value [4] was 53% and the “Population Normal (%)” value [4] was 94%. For the same compound, the “Population Pyknosed Nuclei (%)” value [4] was 16%, the “Population Tubulin-Different-Phenotype (%)” value [4] was 26% and the “Total Cell Count” value [4] was 312. For the same compound, the “Population Apoptotic (%)” value [5] was 30%, the “Population Fragmented Nuclei (%)” value [5] was 12% and the “Population Healthy Nuclei (%)” value [5] was 79%. For the same compound, the “Population Hoechst High Intensity Objects (%)” value [5] was 3%, the “Population Membrane Permeable-Phenotype (%)” value [5] was 0% and the “Population Mitochondria Different-Phenotype (%)” value [5] was 17%. The “Population Mitotic Cells (%)” value [5] was 70%, the “Population Normal (%)” value [5] was 96% and the “Population Pyknosed Nuclei (%)” value [5] was 8%. The “Population Tubulin-Different-Phenotype (%)” value [5] was 14%, the “Total Cell Count” value [5] was 600 and the “Population Apoptotic (%)” value [6] was 29%. The “Population Fragmented Nuclei (%)” value [6] was 8%, the “Population Healthy Nuclei (%)” value [6] was 81% and the “Population Hoechst High Intensity Objects (%)” value [6] was 2%. The “Population Mitochondria Different-Phenotype (%)” value [6] was 37%, the “Population Normal (%)” value [6] was 97% and the “Population Pyknosed Nuclei (%)” value [6] was 9%. For the same compound, the “Population Tubulin-Different-Phenotype (%)” value [6] was 16%, the “Total Cell Count” value [6] was 390 and the “Population Apoptotic (%)” value [7] was 45%. For the same compound, the “Population Fragmented Nuclei (%)” value [7] was 10%, the “Population Healthy Nuclei (%)” value [7] was 77% and the “Population Hoechst High Intensity Objects (%)” value [7] was 4%. For the same compound, the “Population Membrane Permeable-Phenotype (%)” value [7] was 0%, the “Population Mitochondria Different-Phenotype (%)” value [7] was 38% and the “Population Mitotic Cells (%)” value [7] was 54%. The “Population Normal (%)” value [7] was 95%, the “Population Pyknosed Nuclei (%)” value [7] was 11% and the “Population Tubulin-Different-Phenotype (%)” value [7] was 27%. For the same compound, the “Total Cell Count” value [7] was 529, the “Population Apoptotic (%)” value [8] was 43% and the “Population Fragmented Nuclei (%)” value [8] was 7%. The “Population Healthy Nuclei (%)” value [8] was 78%, the “Population Hoechst High Intensity Objects (%)” value [8] was 2% and the “Population Mitochondria Different-Phenotype (%)” value [8] was 43%. The “Population Mitotic Cells (%)” value [8] was 56%, the “Population Normal (%)” value [8] was 97% and the “Population Pyknosed Nuclei (%)” value [8] was 13%. For the same compound, the “Population Tubulin-Different-Phenotype (%)” value [8] was 13%, the “Total Cell Count” value [8] was 406 and the “Population Apoptotic (%)” value [9] was 21%. For the same compound, the “Population Fragmented Nuclei (%)” value [9] was 16%, the “Population Healthy Nuclei (%)” value [9] was 76% and the “Population Hoechst High Intensity Objects (%)” value [9] was 1%. For the same compound, the “Population Membrane Permeable-Phenotype (%)” value [9] was 1%, the “Population Mitochondria Different-Phenotype (%)” value [9] was 9% and the “Population Mitotic Cells (%)” value [9] was 78%. For the same compound, the “Population Normal (%)” value [9] was 98%, the “Population Pyknosed Nuclei (%)” value [9] was 6% and the “Population Tubulin-Different-Phenotype (%)” value [9] was 10%. For the same compound, the “Total Cell Count” value [9] was 1105, the “Population Apoptotic (%)” value [10] was 33% and the “Population Fragmented Nuclei (%)” value [10] was 11%. The “Population Healthy Nuclei (%)” value [10] was 84%, the “Population Hoechst High Intensity Objects (%)” value [10] was 2% and the “Population Mitochondria Different-Phenotype (%)” value [10] was 19%. For the same compound, the “Population Mitotic Cells (%)” value [10] was 66%, the “Population Pyknosed Nuclei (%)” value [10] was 4% and the “Population Tubulin-Different-Phenotype (%)” value [10] was 8%. The “Total Cell Count” value [10] was 649, the “Population Apoptotic (%)” value [11] was 40% and the “Population Fragmented Nuclei (%)” value [11] was 15%. The “Population Healthy Nuclei (%)” value [11] was 78%, the “Population Hoechst High Intensity Objects (%)” value [11] was 2% and the “Population Membrane Permeable-Phenotype (%)” value [11] was 1%. The “Population Mitochondria Different-Phenotype (%)” value [11] was 23%, the “Population Mitotic Cells (%)” value [11] was 59% and the “Population Normal (%)” value [11] was 97%. The “Population Pyknosed Nuclei (%)” value [11] was 6%, the “Population Tubulin-Different-Phenotype (%)” value [11] was 15% and the “Total Cell Count” value [11] was 772. For the same compound, the “Population Apoptotic (%)” value [12] was 33%, the “Population Fragmented Nuclei (%)” value [12] was 13% and the “Population Healthy Nuclei (%)” value [12] was 80%. The “Population Hoechst High Intensity Objects (%)” value [12] was 1%, the “Population Membrane Permeable-Phenotype (%)” value [12] was 0% and the “Population Mitochondria Different-Phenotype (%)” value [12] was 28%. The “Population Mitotic Cells (%)” value [12] was 66%, the “Population Normal (%)” value [12] was 98% and the “Population Tubulin-Different-Phenotype (%)” value [12] was 13%. For the same compound, the “Total Cell Count” value [12] was 654.
